From ChEMBL document CHEMBL1143437, “2-Aryloxymethylmorpholine histamine H(3) antagonists” (Bioorg Med Chem Lett, 2008)

What was measured:
Histamine H3 receptor [1] = molecular target: T1, Histamine H3 receptor (Homo sapiens, UniProt Q9Y5N1); assay: Displacement of [125I]iodoproxyfan from human recombinant histamine H3 receptor expressed in human SK-N-MC cells; format: cell-based
Procedure, shortened: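 Cells stably expressing human H3 were grown to confluence, washed in PBS, pelleted and stored at −80 °C. Pellets were homogenized in 50 mM Tris–HCl, 5 mM EDTA, pH 7.5, spun at 1000g for 5 min, then at 25,000g for 25 min.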

Histamine H3 receptor [2] = molecular target: T1, Histamine H3 receptor; assay: Antagonist activity at human recombinant histamine H3 receptor expressed in human SK-N-MC cells; format: functional, cell-based; settings: read-out: pA2 (converted)
Histamine H3 receptor [3] = molecular target: T2, Histamine H3 receptor (Rattus norvegicus, UniProt Q9QYN8); assay: Displacement of [125I]iodoproxyfan from rat recombinant histamine H3 receptor expressed in human SK-N-MC cells; format: cell-based
Histamine H3 receptor [4] = molecular target: T2, Histamine H3 receptor; assay: Antagonist activity rat recombinant histamine H3 receptor expressed in human SK-N-MC cells; format: functional, cell-based; settings: read-out: pA2 (converted)
Rattus norvegicus = assay: Ex vivo histamine H3 receptor occupancy in rat striatum at 0.3 mg/kg, po; format: functional
Procedure, shortened: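 Rats were dosed orally, and striatal H3 receptor occupancy was measured ex vivo 60 min after dosing. Plasma and brain drug levels were taken at the same time. Values are mean ± SEM, n = 3.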

T1 sequence (Q9Y5N1 whole entry): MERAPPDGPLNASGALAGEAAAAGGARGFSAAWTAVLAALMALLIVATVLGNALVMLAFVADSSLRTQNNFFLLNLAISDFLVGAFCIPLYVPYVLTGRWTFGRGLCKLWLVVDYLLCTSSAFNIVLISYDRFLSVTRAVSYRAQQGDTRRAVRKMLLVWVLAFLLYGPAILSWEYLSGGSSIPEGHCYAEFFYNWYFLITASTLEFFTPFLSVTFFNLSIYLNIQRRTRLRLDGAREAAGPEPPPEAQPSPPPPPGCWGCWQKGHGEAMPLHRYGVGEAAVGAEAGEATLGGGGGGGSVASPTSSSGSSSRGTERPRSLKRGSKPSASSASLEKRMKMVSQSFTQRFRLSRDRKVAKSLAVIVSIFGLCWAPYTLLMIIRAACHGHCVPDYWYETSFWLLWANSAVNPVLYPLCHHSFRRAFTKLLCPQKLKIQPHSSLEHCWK
T2 sequence (Q9QYN8 whole entry): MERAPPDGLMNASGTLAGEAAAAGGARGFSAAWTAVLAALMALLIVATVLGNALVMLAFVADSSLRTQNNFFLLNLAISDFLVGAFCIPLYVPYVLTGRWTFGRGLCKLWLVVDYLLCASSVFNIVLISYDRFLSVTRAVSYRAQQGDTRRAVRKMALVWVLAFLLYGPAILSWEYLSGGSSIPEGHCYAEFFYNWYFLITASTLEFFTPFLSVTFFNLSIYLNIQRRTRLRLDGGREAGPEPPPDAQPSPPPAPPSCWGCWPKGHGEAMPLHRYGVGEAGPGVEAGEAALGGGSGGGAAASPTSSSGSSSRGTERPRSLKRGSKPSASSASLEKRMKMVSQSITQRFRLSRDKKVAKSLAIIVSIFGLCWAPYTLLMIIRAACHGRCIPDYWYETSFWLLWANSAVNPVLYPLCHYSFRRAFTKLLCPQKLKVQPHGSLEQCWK

CCOc1ccccc1OCC1CN(C2CC2)CCO1 (stereo not given)
Ki (Histamine H3 receptor [1]): > 10 µM

CN1CCOC(COc2ccc(CN3CCOCC3)cc2)C1 (stereo not given)
Ki (Histamine H3 receptor [1]): 2.1 µM

c1cc(OCC2CN(C3CCCC3)CCO2)ccc1CN1CCOCC1 (stereo not given)
Kb (Histamine H3 receptor [2]): 0.000955 µM
Ki (Histamine H3 receptor [1]): 0.0036 µM
Ki (Histamine H3 receptor [3]): 0.02 µM
Kb (Histamine H3 receptor [4]): 0.00479 µM

CCOc1ccccc1OCC1CN(C(C)C)CCO1 (stereo not given)
Ki (Histamine H3 receptor [1]): 9 µM

c1cc(CN2CCOCC2)cc(OCC2CN(C3CCC3)CCO2)c1 (stereo not given)
Kb (Histamine H3 receptor [2]): 0.0141 µM
Ki (Histamine H3 receptor [1]): 0.037 µM
Ki (Histamine H3 receptor [3]): 0.277 µM
Kb (Histamine H3 receptor [4]): 0.0794 µM

c1cc(OCC2CN(C3CCCC3)CCO2)ccc1CN1CCCC1 (stereo not given)
Kb (Histamine H3 receptor [2]): 0.000331 µM
Ki (Histamine H3 receptor [1]): 0.0022 µM
Ki (Histamine H3 receptor [3]): 0.0098 µM
Kb (Histamine H3 receptor [4]): 0.00158 µM

CCOc1ccccc1OCC1CN(C2CCC2)CCO1 (stereo not given)
Ki (Histamine H3 receptor [1]): 7.1 µM

CCOc1ccccc1OCC1CN(C2CCCC2)CCO1 (stereo not given)
Ki (Histamine H3 receptor [1]): 5.3 µM

c1cc(OCC2CN(C3CCCC3)CCO2)ccc1CN1CCCCC1 (stereo not given)
Kb (Histamine H3 receptor [2]): 0.000148 µM
Ki (Histamine H3 receptor [1]): 0.0025 µM
Ki (Histamine H3 receptor [3]): 0.01 µM
Kb (Histamine H3 receptor [4]): 0.00155 µM

c1cc(OCC2CN(C3CC3)CCO2)ccc1CN1CCOCC1 (stereo not given)
Ki (Histamine H3 receptor [1]): 0.106 µM

c1cc(OCC2CN(C3CCC3)CCO2)ccc1CN1CCOCC1 (stereo not given)
Kb (Histamine H3 receptor [2]): 0.00309 µM
Ki (Histamine H3 receptor [1]): 0.018 µM
Ki (Histamine H3 receptor [3]): 0.075 µM
Kb (Histamine H3 receptor [4]): 0.0191 µM

c1cc(OC[C@@H]2CN(C3CCCC3)CCO2)ccc1CN1CCOCC1
Kb (Histamine H3 receptor [2]): 0.00038 µM
Ki (Histamine H3 receptor [1]): 0.0019 µM
Ki (Histamine H3 receptor [3]): 0.0097 µM
Activity (Rattus norvegicus): 80%
Kb (Histamine H3 receptor [4]): 0.00214 µM

CCN1CCOC(COc2ccc(CN3CCOCC3)cc2)C1 (stereo not given)
Ki (Histamine H3 receptor [1]): 0.165 µM

c1cc(CN2CCOCC2)cc(OCC2CN(C3CC3)CCO2)c1 (stereo not given)
Ki (Histamine H3 receptor [1]): 0.566 µM

c1ccc(OCC2CNCCO2)cc1 (stereo not given)
Ki (Histamine H3 receptor [1]): > 10 µM

CC(C)N1CCOC(COc2ccccc2)C1 (stereo not given)
Ki (Histamine H3 receptor [1]): 4.8 µM

CC(C)N1CCOC(COc2ccc(CN3CCOCC3)cc2)C1 (stereo not given)
Ki (Histamine H3 receptor [1]): 0.049 µM
Ki (Histamine H3 receptor [3]): 0.092 µM

c1cc(OC[C@H]2CN(C3CCCC3)CCO2)ccc1CN1CCOCC1
Kb (Histamine H3 receptor [2]): 0.00794 µM
Ki (Histamine H3 receptor [1]): 0.031 µM
Ki (Histamine H3 receptor [3]): 0.121 µM
Kb (Histamine H3 receptor [4]): 0.0437 µM

CC(C)N1CCOC(COc2cccc(CN3CCOCC3)c2)C1 (stereo not given)
Kb (Histamine H3 receptor [2]): 0.0447 µM
Ki (Histamine H3 receptor [1]): 0.102 µM
Ki (Histamine H3 receptor [3]): 0.562 µM
Kb (Histamine H3 receptor [4]): 0.251 µM
